Source: PubChem (The Scripps Research Institute Molecular Screening Center)
A selection: hits, their analogues and other compounds. The true share with any hit is near 3.1%.
PRMT1 FP inh: PRMT1 (human) inhibition, primary screen | recombinant PRMT1, activity-based probe fluorescence polarization | actives 1.3% (n = 370,000) | inhibition, % at 2.79 µM | Q99873;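 active means inhibition above about 21% made by adding two undisclosed values, limit read from the data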
Target sequence (Q99873 whole entry, looked up): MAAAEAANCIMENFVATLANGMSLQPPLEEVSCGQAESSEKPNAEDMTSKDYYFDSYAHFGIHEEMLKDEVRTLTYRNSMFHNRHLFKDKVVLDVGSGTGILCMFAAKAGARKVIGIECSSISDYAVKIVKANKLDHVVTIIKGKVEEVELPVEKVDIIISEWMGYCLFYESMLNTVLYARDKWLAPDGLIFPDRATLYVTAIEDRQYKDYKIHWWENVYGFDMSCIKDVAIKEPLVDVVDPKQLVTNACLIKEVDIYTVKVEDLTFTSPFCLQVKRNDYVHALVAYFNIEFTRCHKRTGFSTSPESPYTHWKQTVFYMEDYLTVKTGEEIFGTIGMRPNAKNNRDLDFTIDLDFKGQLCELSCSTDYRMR
RBBP9 inh: inhibitors of human serine hydrolase RBBP9; recombinant RBBP9, FP-Rh probe fluorescence polarization; AID 1515; O75884; inhibition, % at 7.94 µM; actives 0.2% (n = 220,000);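 active means inhibition above the campaign mean of all tested compounds plus 3 SD, cut at about 14% in these data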
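Assay system: recombinant human RBBP9; Reagent: Serine-hydrolase probe FP-Rh, 375 nM pre-mixing; Doses: 7.94 µM single dose, 0.794% DMSO; Incubation: 30 min then 45 min, 25 °C; Detection: fluorescence polarization (mP), excitation 525 nm, emission 598 nm; Evaluation: percent inhibition from mP, scaled between DMSO and no-protein wells.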
ABHD5-PLIN5 inh: inhibitors of human ABHD5-perilipin-5 interaction | Q00G26+Q8WTS1 | Split G. princeps luciferase complementation, luminescence, 4 h | inhibition, % at 4 µM | actives 0.78% (n = 360,000) | AID 602281;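 active means inhibition above the mean inhibition across every tested compound plus 3 SD, cut at about 22% in these data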
LEDGF integ inh: blocks HIV-1 LEDGF/p75-dependent DNA integration; TR-FRET IN-LEDGF/p75 DNA integration, Eu/Cy5; inhibition, % at 3.7 µM; actives 0.64% (n = 370,000);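 active means inhibition above the screen-wide mean plus 3 SD, cut at about 13% in these data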;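 further: signal is the Cy5 over europium emission ratio at 671 and 618 nm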
MBD2 inh: blocks human MBD2 binding to methylated DNA; TR-FRET, MBD2 binding to methylated oligonucleotide; actives 0.31% (n = 370,000); Q9UBB5; inhibition, % at 4.4 µM; in the data active means inhibition above about 13%
Target sequence (Q9UBB5 whole entry, looked up): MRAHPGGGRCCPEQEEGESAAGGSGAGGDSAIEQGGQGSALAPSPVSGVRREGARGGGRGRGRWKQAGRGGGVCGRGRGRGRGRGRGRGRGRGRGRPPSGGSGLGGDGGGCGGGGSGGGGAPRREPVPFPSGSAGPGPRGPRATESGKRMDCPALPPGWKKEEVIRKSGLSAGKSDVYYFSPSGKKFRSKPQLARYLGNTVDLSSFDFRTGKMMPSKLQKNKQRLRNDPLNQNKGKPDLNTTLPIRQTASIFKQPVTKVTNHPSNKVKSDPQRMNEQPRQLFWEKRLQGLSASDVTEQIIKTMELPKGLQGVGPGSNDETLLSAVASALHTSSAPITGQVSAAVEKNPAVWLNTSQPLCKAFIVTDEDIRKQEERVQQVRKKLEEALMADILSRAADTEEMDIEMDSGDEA
UHRF1 MBD2 ctr: blocks human UHRF1 binding to methylated DNA; Q96T88; UHRF1 binding to methylated oligo, TR-FRET; inhibition, % at 4.4 µM; actives 0.75% (n = 370,000); AID 687016;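 further: UHRF1 SRA domain binding a hemimethylated CpG hairpin DNA probe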
ABHD5 PLIN5 conf: ABHD5-PLIN5 interaction inhibition, confirmed | shares compounds with ABHD5-PLIN5 inh | biochemical ABHD5-PLIN5 interaction, luminescence | inhibition, % at 4 µM | actives 67% (n = 2,200); in the data active means inhibition above about 23%
HNF4 split-luc: counter-screen for ABHD5-PLIN5 inhibitors: HNF4 split-luciferase; shares compounds with ABHD5-PLIN5 inh; HNF4 dimerization, luminescence, biochemical; inhibition, % at 4 µM; actives 77% (n = 2,200); AID 651674;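 active means mean inhibition across replicate wells exceeding the computed hit threshold, cut at about 13% in these data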;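 further: light from luciferase halves that rejoin when HNF4 fusion proteins dimerize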
PRMT1 inh conf: confirmation of human PRMT1 inhibitors; shares compounds with PRMT1 FP inh; recombinant His-PRMT1, activity-based probe fluorescence polarization; inhibition, % at 2.79 µM; actives 42% (n = 3,300); AID 687036;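 active means mean inhibition across replicates above the hit cutoff derived for the earlier primary screen, cut at about 22% in these data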
UHRF1 ctr MBD2: UHRF1 methyl-oligo binding inhibition as MBD2 counter-screen | shares compounds with MBD2 inh | UHRF1 binding to methylated oligonucleotide, TR-FRET | inhibition, % at 4.4 µM | actives 25% (n = 1,000) | AID 720530;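 further: UHRF1 SRA domain binding a labeled hemimethylated CpG hairpin DNA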
MBD2 DBD conf: MBD2-DBD methyl-DNA binding inhibition, TR-FRET confirmation. inhibition, % at 4.4 µM. actives 26% (n = 1,000). shares compounds with MBD2 inh. TR-FRET MBD2-DBD binding to methylated oligonucleotide; in the data active means inhibition above about 14%
IN multimer act: activates HIV-1 integrase multimerization in LEDGF counter-screen | AID 1053131 | TR-FRET HIV-1 integrase multimerization, biochemical | actives 17% (n = 2,000) | activation, % at 7.7 µM | shares compounds with LEDGF integ inh; in the data active means activation above about 8.9%
TR-FRET interf: TR-FRET optical interference, LEDGF/p75 integration counter-screen. shares compounds with LEDGF integ inh. TR-FRET optical interference counterscreen, HIV-1 IN multimerization. inhibition, % at 7.7 µM. 2,000 tested, under 10 active. AID 1053135;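 active means inhibition above the mean over all tested compounds plus 3 SD, which no compound reached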
IN-LEDGF confirm: confirmation of HIV-1 LEDGF/p75-dependent integration inhibitors; shares compounds with LEDGF integ inh; inhibition, % at 3.7 µM; TR-FRET LEDGF/p75-dependent HIV-1 integration, biochemical; actives 36% (n = 2,000); AID 1053136; in the data active means inhibition above about 14%
A number is an active result; i = inactive; nt = not tested or not shown. Unless noted, no stated cut-off is given here; in the data, active means inhibition above about 21%; inactive means the rest.

SMILES | PRMT1 FP inh | RBBP9 inh | ABHD5-PLIN5 inh | LEDGF integ inh | MBD2 inh | UHRF1 MBD2 ctr | ABHD5 PLIN5 conf | HNF4 split-luc | PRMT1 inh conf | others
O=P(OCCCl)(OCCCl)OCCCl | i | nt | nt | i | i | i | nt | nt | nt
COc1cc(/C=C/[N+](=O)[O-])ccc1OC(=O)c1cccnc1 | i | nt | 27.3 | i | i | i | 83.2 | 101.3 | nt
COc1cc2c(c3oc4cccc(O)c4c(=O)c13)[C@@H]1C=CO[C@@H]1O2 | i | nt | nt | i | i | i | nt | nt | nt
O=S(=O)(c1ccc(Cl)cc1)N1Cc2ccc(Br)cc2-n2nncc2C1 | i | nt | nt | i | i | i | nt | nt | nt
Cc1ccc(N2C(=O)NC(=O)/C(=C\C=C\c3ccco3)C2=O)cc1 | i | i | 24.6 | 40.6 | i | i | 94.7 | 72.9 | nt | IN multimer act=i;TR-FRET interf=i;IN-LEDGF confirm=33.1
[Cl][Pt+2][Cl].[NH-]C1CCCCC1[NH-] (centres undefined) | 46.7 | nt | 36.5 | i | i | i | 60.0 | 54.6 | i
CN1C(=O)C(=Cc2ccccc2OCc2ccc(Cl)cc2)C(=O)N(C)C1=O | i | i | i | i | i | i | nt | nt | nt
Cc1ccccc1C(=O)NCCN1CCC2(CC1)C(=O)NCN2c1ccccc1 | i | nt | nt | i | i | i | nt | nt | nt
O=C(NCCN1CCC2(CC1)C(=O)NCN2c1ccccc1)c1cccs1 | i | nt | nt | i | i | i | nt | nt | nt
COc1ccc(OC)c(N2C(=O)CC(=O)NC2=O)c1 | i | nt | 30.1 | i | i | i | i | 20.6 | nt
CNc1cc(Cl)c2nonc2c1[N+](=O)[O-] | 57.5 | i | 31.6 | i | i | i | 35.9 | 79.9 | 25.3
CN1C(=O)C(=Cc2ccccc2Oc2ccc(Cl)cc2)C(=O)N(C)C1=O | 21.5 | i | 31.6 | i | i | i | 55.5 | 51.6 | nt
CCN1/C(=C/C=C/C2=[N+](CC)c3ccccc3C2(C)C)C(C)(C)c2ccccc21 | 155.5 | nt | 52.3 | i | i | i | 27.9 | 37.1 | 130.6
O=C1NC(=O)N(Cc2ccccc2)C(=O)/C1=C\C=C\c1ccco1 | 35.6 | i | 27.7 | i | i | 27.9 | 96.7 | 63.9 | i
CN=C(SCc1ccccc1)c1c(O)n(C)c(=O)n(C)c1=O | i | i | i | i | i | i | nt | nt | nt
CC(C)C(C(=O)NC(C)(C)C)N1C(=O)CN=C(c2ccccc2)c2ccccc21 (centres undefined) | i | nt | nt | i | i | i | nt | nt | nt
O=C(NCCN1CCC2(CC1)C(=O)NCN2c1ccccc1)c1ccc(Cl)cc1 | i | nt | nt | i | i | i | nt | nt | nt
N#CCCC#N | i | nt | nt | i | i | i | nt | nt | nt
CN1C(=O)C(=Cc2ccc(Sc3ccccc3)o2)C(=O)N(C)C1=S | 36.3 | nt | i | i | i | i | nt | nt | 75.6
CN1C(=O)/C(=C/c2ccc(Cl)s2)C(=O)NC1=S | i | nt | i | i | i | i | nt | nt | nt
Nc1c(C(=O)NCC2CCCO2)c2nc3ccccc3nc2n1Cc1ccco1 (centres undefined) | i | i | 25.7 | i | 16.7 | i | 52.9 | 45.4 | nt | UHRF1 ctr MBD2=i;MBD2 DBD conf=i
CN1CC[C@@H]2CN[C@H](c3ccccc3)C[C@@H]21 | i | nt | nt | i | i | i | nt | nt | nt
O=C1NC(=O)N(Cc2ccco2)C(=O)/C1=C/C=C/c1ccco1 | 61.4 | i | 46.0 | 92.1 | 74.2 | 99.7 | 98.4 | 79.6 | i | UHRF1 ctr MBD2=55.3;MBD2 DBD conf=29.6;IN multimer act=i;TR-FRET interf=i;IN-LEDGF confirm=55.8
C=CCN1C(=O)/C(=C/c2ccc3c(c2)CCCN3CCC)C(=O)NC1=S | 26.0 | i | i | i | i | i | nt | nt | i
Cc1ccc(S(=O)(=O)Oc2ccccc2C=C2C(=O)N(C)C(=O)N(C)C2=O)cc1 | 29.8 | nt | 34.9 | i | i | i | 70.6 | 71.8 | i
SMILES | PRMT1 FP inh | RBBP9 inh | ABHD5-PLIN5 inh | LEDGF integ inh | MBD2 inh | UHRF1 MBD2 ctr | ABHD5 PLIN5 conf | HNF4 split-luc | PRMT1 inh conf | others
NC(Cc1ccc(N(CCCl)CCCl)cc1)C(=O)O (centres undefined) | i | nt | nt | i | i | i | nt | nt | nt
Cc1cc(/C=C2\C(=O)NC(=O)N(c3cccc(F)c3)C2=O)c(C)n1-c1ccc(C(=O)O)c(Cl)c1 | i | nt | i | i | i | i | nt | nt | nt
CN1C(=O)C(=Cc2cn(CC(=O)N3CCCC3)c3ccccc23)C(=O)N(C)C1=O | 32.5 | nt | 45.1 | i | i | i | i | 34.2 | i
Cc1ccc(OC(=O)N(C)C[C@H]2OCc3cnnn3CCCC(=O)N([C@@H](C)CO)C[C@@H]2C)cc1 | i | nt | nt | i | i | i | nt | nt | nt
CN1C(=O)/C(=C/C=C/c2ccco2)C(=O)NC1=S | 40.5 | i | 26.0 | 60.1 | 23.4 | 72.2 | 74.1 | 48.9 | 57.5 | UHRF1 ctr MBD2=61.5;MBD2 DBD conf=21.9
C=CCN=C(SCC(=O)c1ccc(Cl)cc1)c1c(O)n(C)c(=O)n(C)c1=O | 29.4 | i | i | i | i | i | nt | nt | 31.3
CN1C(=O)C(=Cc2coc3ccccc3c2=O)C(=O)N(C)C1=O | i | i | i | i | i | i | nt | nt | nt
O=[N+]([O-])c1ccc(O)c([N+](=O)[O-])c1 | i | nt | i | i | i | i | nt | nt | nt
CC(C)(C)NC(=O)C1CN=C(c2ccccc2)c2cc(Cl)ccc2N1C(=O)C1CCC1 (centres undefined) | i | nt | nt | i | i | i | nt | nt | nt
Cc1cccc(N2C(=O)NC(=O)/C(=C\C=C\c3ccco3)C2=O)c1 | 36.2 | i | 23.6 | 31.2 | i | i | 93.1 | 69.8 | i | IN multimer act=i;TR-FRET interf=i;IN-LEDGF confirm=27.8
CN1C(=O)C(=Cc2cn(CC#N)c3ccccc23)C(=O)N(C)C1=O | 31.5 | nt | 29.1 | 15.8 | i | i | 22.5 | 20.7 | i | IN multimer act=i;TR-FRET interf=i;IN-LEDGF confirm=i
COC(=O)C1=C(C(=O)OC)SC2(S1)C(C(=O)OC)=C(C(=O)OC)Sc1c2ssc1=O | 105.1 | nt | 90.7 | i | i | i | 101.8 | 111.7 | nt
CCOC(=O)[C@]12Cc3cc(OC)ccc3[C@H]1N(CC(=O)OC)C(=O)c1cc(OC)ccc12 | i | nt | i | i | i | i | nt | nt | nt
